Source: ChEMBL document CHEMBL1134494, “2-Amino-6-arylsulfonylbenzonitriles as non-nucleoside reverse transcriptase inhibitors of HIV-1” (J Med Chem, 2001)
Blank lines part the entries; values can stand above or below the compound they belong to.

Columns and labels:
[1] = tested on: MT4; experiment: Antiviral activity against HIV-1 infected MT-4 cells; No significant activity uM; type: functional, cell-based; conditions: Homo sapiens
How it was run: (§1)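 HTLV-1-transformed MT4 cells were infected with HIV-1 strain 3B at 100× the amount giving a 50% drop in cell growth. They were cultured 5 days with a range of compound concentrations. IC50 is the concentration restoring 50% of infected-cell growth (cytopathic effect) relative to uninfected MT4 controls.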

[2] = tested on: MT4; experiment: Antiviral activity against HIV-1 infected MT-4 cells; no significant activity uM; type: functional, cell-based; conditions: Homo sapiens; how it was run: as §1
[3] = target: Human immunodeficiency virus type 1 reverse transcriptase (Human immunodeficiency virus 1, UniProt Q72547); experiment: Inhibitory activity against HIV-1 reverse transcriptase
How it was run: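 Recombinant HIV RT at 1 nM was combined with 40 nM Eu-chelate-labeled biotinylated DNA primer/RNA template and 100 nM Cy5-dUTP. Reactions were started with enzyme.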

[4] = tested on: MT4; experiment: Cell culture cytotoxicity against MT-4 cells.; type: functional, cell-based; conditions: Homo sapiens
How it was run: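 MT4 cells were exposed to compound in parallel with the 5-day HIV-1 strain 3B cytopathic-effect assay. Compound-induced cytotoxicity is reported as the cell culture cytotoxicity IC50 (CCIC50).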

[5] = tested on: MT4; experiment: Antiviral activity against HIV-1 infected MT-4 cells at a dose of 5 uM; type: functional; conditions: Homo sapiens
[6] = tested on: HeLa; experiment: Antiviral activity against K103N/V108I mutant virus in the HeLa MAGI assay.; type: functional, cell-based, Homo sapiens
How it was run: (§2)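 Isogenic recombinant HIV-1 strains carrying the listed RT mutations were tested against the test compounds in HeLa MAGI indicator cells. Beta-galactosidase was quantified by activation of a chemiluminescent substrate 3 days after infection. IC50 was the concentration inhibiting 50% of the HIV-1-induced beta-galactosidase signal relative to untreated controls. It was determined for each recombinant virus.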

[7] = tested on: HeLa; experiment: Antiviral activity against K103N/Y181C mutant virus in the HeLa MAGI assay.; type: functional, cell-based, Homo sapiens; how it was run: as §2
[8] = tested on: HeLa; experiment: Antiviral activity against P236L mutant virus in the HeLa MAGI assay.; type: functional, cell-based, Homo sapiens; how it was run: as §2
[9] = tested on: HeLa; experiment: Antiviral activity against V106A/Y181C mutant virus in the HeLa MAGI assay.; type: functional, cell-based, Homo sapiens; how it was run: as §2
[10] = tested on: HeLa; experiment: Antiviral activity against V108I mutant virus in the HeLa MAGI assay.; type: functional, cell-based, Homo sapiens; how it was run: as §2
[11] = tested on: HeLa; experiment: Antiviral activity against V108I/Y181C mutant virus in the HeLa MAGI assay.; type: functional, cell-based, Homo sapiens; how it was run: as §2
[12] = tested on: HeLa; experiment: Antiviral activity against Y181C mutant virus in the HeLa MAGI assay.; type: functional, cell-based, Homo sapiens; how it was run: as §2
[13] = tested on: HeLa; experiment: Antiviral activity against Y188C mutant virus in the HeLa MAGI assay.; type: functional, cell-based, Homo sapiens; how it was run: as §2
[14] = tested on: HeLa; experiment: Antiviral activity against wild-type HIV-1 in the HeLa MAGI assay.; type: functional, cell-based; conditions: Homo sapiens
How it was run: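 HeLa MAGI cells were infected with isogenic recombinant HIV-1. After 3 days, β-galactosidase was quantified by chemiluminescent substrate activation. IC50 is the concentration inhibiting 50% of the HIV-1-induced β-galactosidase signal relative to untreated controls.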

[15] = tested on: HeLa; experiment: Antiviral activity against E138K mutant virus in the HeLa MAGI assay.; type: functional, cell-based, Homo sapiens; how it was run: as §2
[16] = tested on: HeLa; experiment: Antiviral activity against G190A mutant virus in the HeLa MAGI assay.; type: functional, cell-based, Homo sapiens; how it was run: as §2
[17] = tested on: HeLa; experiment: Antiviral activity against K103N mutant virus in the HeLa MAGI assay.; type: functional, cell-based, Homo sapiens; how it was run: as §2
[18] = tested on: HeLa; experiment: Antiviral activity against K103N/L100I mutant virus in the HeLa MAGI assay.; type: functional, cell-based, Homo sapiens; how it was run: as §2
[19] = tested on: HeLa; experiment: Antiviral activity against K103N/P225H mutant virus in the HeLa MAGI assay.; type: functional, cell-based, Homo sapiens; how it was run: as §2
[20] = tested on: Human immunodeficiency virus 1; experiment: Antiviral activity against HIV-1 infected human MT-4 cells.; type: functional, organism-based; conditions: Human immunodeficiency virus 1, MT4; how it was run: as §1
[21] = tested on: HeLa; experiment: Antiviral activity against V106A mutant virus in the HeLa MAGI assay.; type: functional, cell-based, Homo sapiens; how it was run: as §2
[22] = target: Human immunodeficiency virus type 1 reverse transcriptase (Human immunodeficiency virus 1) (UniProt Q72547); experiment: Inhibitory activity against HIV-1 reverse transcriptase; no significant activity uM
How it was run: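 Recombinant HIV RT at 1 nM was added to start 50 µL reactions. Cy5-dUMP incorporation was followed for 30 min by time-resolved energy transfer (excitation 340 nm, emission 665 nm).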

SMILES: O=[N+]([O-])c1ccccc1[S+]([O-])c1ccccc1[N+](=O)[O-]
NS [1]: No significant activity

IC50 [3]: > 17 µM
SMILES: COc1ccc(Sc2cccc(N)c2C#N)cc1
NS [2]: no significant activity

SMILES: N#Cc1c(N)cccc1Sc1cc(Cl)cc(Cl)c1
IC50 [4]: 3 µM
inhibition at 5 µM [5]: 62%
IC50 [3]: 0.12 µM

SMILES: COc1cc(C(F)(F)F)cc(S(=O)(=O)c2cccc(N)c2C#N)c1
IC50 [6]: 10 µM
IC50 [7]: > 50 µM
IC50 [8]: 0.007 µM
IC50 [9]: 2.1 µM
IC50 [10]: 0.12 µM
IC50 [11]: 36 µM
IC50 [12]: 36 µM
IC50 [13]: 0.4 µM
IC50 [14]: 0.063 µM
IC50 [15]: 0.08 µM
IC50 [16]: 0.66 µM
IC50 [17]: 10.5 µM
IC50 [18]: 5 µM
IC50 [19]: 5.5 µM
IC50 [20]: 0.09 µM
IC50 [4]: 164 µM
IC50 [3]: 0.04 µM
IC50 [21]: 0.013 µM

IC50 [20]: 16 µM
NS [22]: no significant activity
SMILES: Cc1ccccc1Sc1cccc(N)c1C#N
IC50 [4]: > 40 µM
